Results published in ChEMBL document CHEMBL3525900, “Pharmacokinetics, distribution, and metabolism of [14C]sunitinib in rats, monkeys, and humans” (Drug Metab Dispos, 2012).

Columns and labels:
[1] = Drug concentration in male albino rat pituitary gland assessed as radioactivity per gram of tissue at 20 mg/kg administered as single dose via gastric gavage measured after 6 hrs by autoradiographic analysis; type: ADME, organism-based; set-up: dose 20 mg/kg, dosed compound name [14C]Sunitinib; details: in vivo, po
[2] = system: Kidney; assay: Drug concentration in male albino rat kidney assessed as radioactivity per gram of tissue at 20 mg/kg administered as single dose via gastric gavage measured after 72 hrs by autoradiographic analysis; type: ADME, organism-based; set-up: dose 20 mg/kg, dosed compound name [14C]Sunitinib; details: in vivo, po
[3] = system: Large intestine; assay: Drug concentration in female albino rat large intestine assessed as radioactivity per gram of tissue at 20 mg/kg administered as single dose via gastric gavage measured after 3 hrs by autoradiographic analysis; type: ADME, organism-based; set-up: dose 20 mg/kg, dosed compound name [14C]Sunitinib; details: in vivo, po
In short: (§1)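 Sprague Dawley albino rats, ca 7-8 weeks old, dosed once by gastric gavage with [14C]sunitinib L-malate (15 mg freebase/kg, 100 µCi/kg). One male and one female killed by CO2 at 3, 6, 24, 72 and 168 h. Carcasses frozen in solid CO2/hexane, embedded and cut into 30 µm sagittal sections, then freeze-dried. Radioactivity quantified by whole-body autoradiography against standards by regression, background subtracted.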

[4] = system: Small intestine; assay: Drug concentration in female Lister Hooded pigmented rat small intestine assessed as radioactivity per gram of tissue at 20 mg/kg administered as single dose via gastric gavage measured after 24 hrs by autoradiographic analysis; type: ADME, organism-based; set-up: dose 20 mg/kg, dosed compound name [14C]Sunitinib; details: in vivo, po
In short: (§2)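 Lister Hooded (pigmented) rats, ca 7-8 weeks old, acclimated 7 days, given [14C]sunitinib L-malate by gastric gavage at 20 mg/kg (15 mg freebase/kg, 100 µCi/kg). One male and one female killed by CO2 at 24, 72, 168 and 336 h. Carcasses frozen in solid CO2/hexane and embedded in frozen cellulose. 30 µm sagittal cryosections were freeze-dried. Tissue radioactivity measured by quantitative whole-body autoradiography against calibration standards, with background subtracted.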

[5] = system: Kidney; assay: Drug concentration in male albino rat kidney assessed as radioactivity per gram of tissue at 20 mg/kg administered as single dose via gastric gavage measured after 3 hrs by autoradiographic analysis; type: ADME, organism-based; set-up: dose 20 mg/kg, dosed compound name [14C]Sunitinib; details: in vivo, po
[6] = system: Rattus norvegicus; assay: Total drug recovery in female Sprague-Dawley rat at 15 mg/kg, po administered as single dose during 0 to 72 hrs by liquid scintillation counting; type: ADME, organism-based; set-up: dose 15 mg/kg, dosed compound name [14C]Sunitinib, route oral; details: in vivo
[7] = system: Spleen; assay: Drug concentration in male albino rat spleen assessed as radioactivity per gram of tissue at 20 mg/kg administered as single dose via gastric gavage measured after 6 hrs by autoradiographic analysis; type: ADME, organism-based; set-up: dose 20 mg/kg, dosed compound name [14C]Sunitinib; details: in vivo, po
[8] = system: Zone of skin; assay: Drug concentration in female Lister Hooded pigmented rat abdomen skin assessed as radioactivity per gram of tissue at 20 mg/kg administered as single dose via gastric gavage measured after 336 hrs by autoradiographic analysis; type: ADME, organism-based; set-up: dose 20 mg/kg, dosed compound name [14C]Sunitinib; details: in vivo, po
In short: (§3)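 Pigmented Lister Hooded rats, 7-8 weeks old, received [14C]sunitinib L-malate by gavage at 20 mg/kg (15 mg freebase/kg, 100 µCi/kg). One rat per sex was killed by CO2 at each of 24, 72, 168 and 336 h. Carcasses were frozen in solid CO2/hexane and cut into 30 µm sagittal sections, then freeze-dried. Tissue radioactivity was quantified by whole-body autoradiography calibrated against standards by regression (LOQ 0.04–0.06 µg eq/g).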

[9] = Drug recovery in urine of female Sprague-Dawley rat at 5 mg/kg, iv administered as single dose during 0 to 72 hrs by liquid scintillation counting; type: ADME, organism-based; set-up: dose 5 mg/kg, dosed compound name [14C]Sunitinib, route intravenous; details: in vivo
[10] = Drug concentration in female Lister Hooded pigmented rat salivary gland assessed as radioactivity per gram of tissue at 20 mg/kg administered as single dose via gastric gavage measured after 24 hrs by autoradiographic analysis; type: ADME, organism-based; set-up: dose 20 mg/kg, dosed compound name [14C]Sunitinib; details: in vivo, po; in short: as §2
[11] = system: Cynomolgus monkey; assay: Drug recovery in cage residue of male cynomolgus monkey at 6 mg/kg, po administered as single dose during 0 to 336 hrs by liquid scintillation counting; type: ADME, organism-based, Macaca fascicularis; set-up: dose 6 mg/kg, dosed compound name [14C]Sunitinib, route oral; details: in vivo
[12] = system: Adrenal; assay: Drug concentration in male Lister Hooded pigmented rat adrenal assessed as radioactivity per gram of tissue at 20 mg/kg administered as single dose via gastric gavage measured after 168 hrs by autoradiographic analysis; type: ADME, organism-based; set-up: dose 20 mg/kg, dosed compound name [14C]Sunitinib; details: in vivo, po
[13] = system: Liver; assay: Drug concentration in male Lister Hooded pigmented rat liver assessed as radioactivity per gram of tissue at 20 mg/kg administered as single dose via gastric gavage measured after 24 hrs by autoradiographic analysis; type: ADME, organism-based; set-up: dose 20 mg/kg, dosed compound name [14C]Sunitinib; details: in vivo, po
[14] = system: Pancreas; assay: Drug concentration in male albino rat pancreas assessed as radioactivity per gram of tissue at 20 mg/kg administered as single dose via gastric gavage measured after 3 hrs by autoradiographic analysis; type: ADME, organism-based; set-up: dose 20 mg/kg, dosed compound name [14C]Sunitinib; details: in vivo, po
[15] = system: Spleen; assay: Drug concentration in female Lister Hooded pigmented rat spleen assessed as radioactivity per gram of tissue at 20 mg/kg administered as single dose via gastric gavage measured after 72 hrs by autoradiographic analysis; type: ADME, organism-based; set-up: dose 20 mg/kg, dosed compound name [14C]Sunitinib; details: in vivo, po; in short: as §2
[16] = system: Lung; assay: Drug concentration in female albino rat lung assessed as radioactivity per gram of tissue at 20 mg/kg administered as single dose via gastric gavage measured after 24 hrs by autoradiographic analysis; type: ADME, organism-based; set-up: dose 20 mg/kg, dosed compound name [14C]Sunitinib; details: in vivo, po; in short: as §1
[17] = system: Ovary; assay: Drug concentration in female albino rat ovary assessed as radioactivity per gram of tissue at 20 mg/kg administered as single dose via gastric gavage measured after 72 hrs by autoradiographic analysis; type: ADME, organism-based, Female gonad; set-up: dose 20 mg/kg, dosed compound name [14C]Sunitinib; details: in vivo, po; in short: as §1
[18] = system: Liver; assay: Drug concentration in female albino rat liver assessed as radioactivity per gram of tissue at 20 mg/kg administered as single dose via gastric gavage measured after 6 hrs by autoradiographic analysis; type: ADME, organism-based; set-up: dose 20 mg/kg, dosed compound name [14C]Sunitinib; details: in vivo, po; in short: as §1
[19] = system: Zone of skin; assay: Drug concentration in male albino rat abdomen skin assessed as radioactivity per gram of tissue at 20 mg/kg administered as single dose via gastric gavage measured after 24 hrs by autoradiographic analysis; type: ADME, organism-based; set-up: dose 20 mg/kg, dosed compound name [14C]Sunitinib; details: in vivo, po
[20] = system: Small intestine; assay: Drug concentration in male albino rat small intestine assessed as radioactivity per gram of tissue at 20 mg/kg administered as single dose via gastric gavage measured after 24 hrs by autoradiographic analysis; type: ADME, organism-based; set-up: dose 20 mg/kg, dosed compound name [14C]Sunitinib; details: in vivo, po
[21] = system: Stomach; assay: Drug concentration in female albino rat stomach assessed as radioactivity per gram of tissue at 20 mg/kg administered as single dose via gastric gavage measured after 6 hrs by autoradiographic analysis; type: ADME, organism-based; set-up: dose 20 mg/kg, dosed compound name [14C]Sunitinib; details: in vivo, po
[22] = system: Cynomolgus monkey; assay: Drug recovery in cage residue of female cynomolgus monkey at 6 mg/kg, po administered as single dose during 0 to 336 hrs by liquid scintillation counting; type: ADME, organism-based, Macaca fascicularis; set-up: dose 6 mg/kg, dosed compound name [14C]Sunitinib, route oral; details: in vivo
[23] = Drug concentration in female albino rat uveal tract assessed as radioactivity per gram of tissue at 20 mg/kg administered as single dose via gastric gavage measured after 3 hrs by autoradiographic analysis; type: ADME, organism-based; set-up: dose 20 mg/kg, dosed compound name [14C]Sunitinib; details: in vivo, po
[24] = system: Rattus norvegicus; assay: Apparent terminal half life as total radioactivity in female Sprague-Dawley rat plasma at 5 mg/kg, iv administered as single dose by LC/MS/MS analysis; type: ADME, organism-based; set-up: dose 5 mg/kg, dosed compound name [14C]Sunitinib, route intravenous; details: in vivo
In short: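 Single dose of [14C]sunitinib L-malate as free base, 50 µCi/kg. IV dose was 5 mg/kg by tail vein in 5 females. Oral dose was 15 mg/kg by gavage in 3 females and 3 males. Total radioactivity was by scintillation counting. […] Cmax was read from raw data, t½ by log-linear regression, AUC by linear trapezoidal rule.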

[25] = Drug concentration in female Lister Hooded pigmented rat uveal tract assessed as radioactivity per gram of tissue at 20 mg/kg administered as single dose via gastric gavage measured after 24 hrs by autoradiographic analysis; type: ADME, organism-based; set-up: dose 20 mg/kg, dosed compound name [14C]Sunitinib; details: in vivo, po; in short: as §2
[26] = Drug concentration in female albino rat uveal tract assessed as radioactivity per gram of tissue at 20 mg/kg administered as single dose via gastric gavage measured after 6 hrs by autoradiographic analysis; type: ADME, organism-based; set-up: dose 20 mg/kg, dosed compound name [14C]Sunitinib; details: in vivo, po
[27] = system: Zone of skin; assay: Drug concentration in female Lister Hooded pigmented rat abdomen skin assessed as radioactivity per gram of tissue at 20 mg/kg administered as single dose via gastric gavage measured after 72 hrs by autoradiographic analysis; type: ADME, organism-based; set-up: dose 20 mg/kg, dosed compound name [14C]Sunitinib; details: in vivo, po; in short: as §3
[28] = system: Zone of skin; assay: Drug concentration in female Lister Hooded pigmented rat abdomen skin assessed as radioactivity per gram of tissue at 20 mg/kg administered as single dose via gastric gavage measured after 24 hrs by autoradiographic analysis; type: ADME, organism-based; set-up: dose 20 mg/kg, dosed compound name [14C]Sunitinib; details: in vivo, po; in short: as §3

`CCN(CC)CCNC(=O)c1c(C)[nH]c(/[14CH]=C2\C(=O)Nc3ccc(F)cc32)c1C.O=C(O)C[C@H](O)C(=O)O` showed a Radiolabel recovery [1] of 22.94 ugequiv, a Radiolabel recovery [2] of 0.16 ugequiv and a Radiolabel recovery [3] of 7 ugequiv. The Radiolabel recovery [4] was 1.16 ugequiv, the Radiolabel recovery [5] was 13.24 ugequiv and the Radiolabel recovery [6] was 82.5%. For the same molecule, the Radiolabel recovery [7] was 16.24 ugequiv, the Radiolabel recovery [8] was 0.36 ugequiv and the Radiolabel recovery [9] was 9.1%. For the same molecule, the Radiolabel recovery [10] was 1.66 ugequiv, the Radiolabel recovery [11] was 1.9% and the Radiolabel recovery [12] was 0.74 ugequiv. It also gave a Radiolabel recovery [13] of 2.09 ugequiv, a Radiolabel recovery [14] of 11.1 ugequiv and a Radiolabel recovery [15] of 0.23 ugequiv. It also gave a Radiolabel recovery [16] of 1.64 ugequiv, a Radiolabel recovery [17] of 0.09 ugequiv and a Radiolabel recovery [18] of 15.16 ugequiv. For the same molecule, the Radiolabel recovery [19] was 3.39 ugequiv, the Radiolabel recovery [20] was 1.55 ugequiv and the Radiolabel recovery [21] was 8.54 ugequiv. The Radiolabel recovery [22] was 0.6%, the Radiolabel recovery [23] was 5.07 ugequiv and the t1/2 lambda z [24] was 10.3 h. For the same molecule, the Radiolabel recovery [25] was 124.52 ugequiv, the Radiolabel recovery [26] was 4.94 ugequiv and the Radiolabel recovery [27] was 0.26 ugequiv. For the same molecule, the Radiolabel recovery [28] was 3.23 ugequiv.
